According to ChEMBL document CHEMBL4177546, “Development of a Selective Inhibitor of Protein Arginine Deiminase 2” (J Med Chem, 2017):

Experiments:
[1] = target: T1, Protein-arginine deiminase type-2 (Homo sapiens, UniProt Q9Y2J8); test: Binding affinity to human PAD2 expressed in HEK293T cells assessed as protein occupancy at 25 uM preincubated for 15 mins followed by ionomycin addition measured after 1 hr in presence of CaCl2 by RIBFA probe based SDS-PAGE analysis relative to control; assay type: cell-based
T1 sequence (Q9Y2J8 whole entry): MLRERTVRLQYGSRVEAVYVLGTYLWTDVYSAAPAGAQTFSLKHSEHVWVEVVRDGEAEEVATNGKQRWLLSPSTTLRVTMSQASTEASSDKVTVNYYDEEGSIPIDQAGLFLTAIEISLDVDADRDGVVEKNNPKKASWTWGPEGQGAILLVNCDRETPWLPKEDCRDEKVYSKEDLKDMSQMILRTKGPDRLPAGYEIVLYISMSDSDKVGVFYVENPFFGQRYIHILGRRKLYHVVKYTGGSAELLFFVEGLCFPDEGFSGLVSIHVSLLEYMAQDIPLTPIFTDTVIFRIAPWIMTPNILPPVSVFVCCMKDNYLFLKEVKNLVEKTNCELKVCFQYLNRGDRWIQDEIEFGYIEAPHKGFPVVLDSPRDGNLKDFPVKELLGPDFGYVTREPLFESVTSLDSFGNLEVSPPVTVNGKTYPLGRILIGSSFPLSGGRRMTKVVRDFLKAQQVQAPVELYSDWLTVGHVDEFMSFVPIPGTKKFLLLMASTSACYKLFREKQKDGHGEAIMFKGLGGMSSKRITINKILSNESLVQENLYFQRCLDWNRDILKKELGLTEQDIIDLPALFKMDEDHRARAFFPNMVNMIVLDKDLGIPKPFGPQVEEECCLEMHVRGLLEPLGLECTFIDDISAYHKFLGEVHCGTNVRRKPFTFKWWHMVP
Procedure, shortened: (§1)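 Adherent HEK293T/PAD2 cells at 80–90% confluence in HBS with 2 mM CaCl₂ at 37 °C. Inhibitor (in DMSO) added for 15 min, then ionomycin (0.5 μM final) for 1 h. Cells washed and lysed in 1% Triton X-100. Lysate (2 μg/μL) labelled with RIBFA probe (2 μM) plus 2 mM CaCl₂ for 1 h at 37 °C. Gel resolved and fluorescence scanned (~546/579 nm). PAD2 occupancy expressed relative to DMSO control.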

[2] = target: T1, Protein-arginine deiminase type-2; test: Binding affinity to human PAD2 expressed in HEK293T cells assessed as protein occupancy preincubated for 15 mins followed by ionomycin addition measured after 1 hr in presence of CaCl2 by RIBFA probe based SDS-PAGE analysis; assay type: cell-based
Procedure, shortened: as §1, with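 “°C.” for “°C. Gel resolved and fluorescence scanned (~546/579 nm).”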

Homo sapiens [3] = species on record: Homo sapiens; test: Selectivity ratio of Kinact/Ki for recombinant human PAD2 expressed in Escherichia coli BL21(DE3)pLysS cells to Kinact/Ki for recombinant full length N-terminal GST-tagged human PAD4 expressed in Escherichia coli Rosetta cells
Procedure, shortened: (§2)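 Enzyme at 2.0 μM (PAD1, PAD2, PAD4) or 5.0 μM (PAD3) incubated at 37 °C with various inhibitor concentrations in 50 mM HEPES, 10 mM CaCl₂, 2 mM DTT, pH 7.6. Timed aliquots moved into substrate mix: 10 mM BAEE, or 10 mM BAA for PAD3. […] Selectivity ratios taken from these values.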

Homo sapiens [4] = species on record: Homo sapiens; test: Selectivity ratio of Kinact/Ki for recombinant His6-tagged PAD3 (unknown origin) to Kinact/Ki for recombinant full length N-terminal GST-tagged human PAD4 expressed in Escherichia coli Rosetta cells; procedure, shortened: as §2
[5] = target: T1, Protein-arginine deiminase type-2; test: Binding affinity to human PAD2 expressed in HEK293T cells assessed as decrease in histone H3 citrulination incubated for 3 hrs in presence of ionomycin/CaCl2 by SDS-PAGE analysis; assay type: cell-based
Procedure, shortened: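 HEK293T stably overexpressing human PAD2, 4 × 10⁵ cells in HBS, given ionomycin (10 μM), CaCl₂ (1 mM) and varying inhibitor concentrations (1% DMSO) for 3 h. Lysed with 1% Triton X-100 and sonicated at 0 °C. 1 μg protein run on SDS-PAGE, western blotted with antibodies to histone H3 and to citrullinated H3 (Cit 2,8,17), and imaged on Licor. EC50 taken from CitH3 intensity.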

Homo sapiens [6] = species on record: Homo sapiens; test: Selectivity ratio of Kinact/Ki for recombinant His6-tagged PAD1 (unknown origin) to Kinact/Ki for recombinant full length N-terminal GST-tagged human PAD4 expressed in Escherichia coli Rosetta cells; procedure, shortened: as §2
[7] = Safety index, ratio of compound EC50 to BB-Cl-amide EC50 for cytotoxicity against HEK293T cells; assay type: cell-based, HEK-293T; details: human, read-out: Ratio EC50
Homo sapiens [8] = species on record: Homo sapiens; test: Selectivity ratio of Kinact/Ki for recombinant human PAD2 expressed in Escherichia coli BL21(DE3)pLysS to Kinact/Ki for recombinant His6-tagged PAD3 (unknown origin); procedure, shortened: as §2
Homo sapiens [9] = species on record: Homo sapiens; test: Selectivity ratio of Kinact/Ki for recombinant full length N-terminal GST-tagged human PAD4 expressed in Escherichia coli Rosetta cells to Kinact/Ki for recombinant human PAD2 expressed in Escherichia coli BL21(DE3)pLysS cells; procedure, shortened: as §2
Homo sapiens [10] = species on record: Homo sapiens; test: Selectivity ratio of Kinact/Ki for recombinant His6-tagged PAD3 (unknown origin) to Kinact/Ki for recombinant human PAD2 expressed in Escherichia coli BL21(DE3)pLysS cells; procedure, shortened: as §2
Homo sapiens [11] = species on record: Homo sapiens; test: Selectivity ratio of Kinact/Ki for recombinant His6-tagged PAD1 (unknown origin) to Kinact/Ki for recombinant human PAD2 expressed in Escherichia coli BL21(DE3)pLysS cells; procedure, shortened: as §2
[12] = target: Protein-arginine deiminase type-4 (Homo sapiens) (UniProt Q9UM07); test: Ratio of Kinact to Ki for recombinant full length N-terminal GST-tagged human PAD4 expressed in Escherichia coli Rosetta cells preincubated for 10 mins followed by BAEE substrate addition measured after 15 mins by COLDER assay
Sequence of Protein-arginine deiminase type-4 (Homo sapiens) (Q9UM07 whole entry): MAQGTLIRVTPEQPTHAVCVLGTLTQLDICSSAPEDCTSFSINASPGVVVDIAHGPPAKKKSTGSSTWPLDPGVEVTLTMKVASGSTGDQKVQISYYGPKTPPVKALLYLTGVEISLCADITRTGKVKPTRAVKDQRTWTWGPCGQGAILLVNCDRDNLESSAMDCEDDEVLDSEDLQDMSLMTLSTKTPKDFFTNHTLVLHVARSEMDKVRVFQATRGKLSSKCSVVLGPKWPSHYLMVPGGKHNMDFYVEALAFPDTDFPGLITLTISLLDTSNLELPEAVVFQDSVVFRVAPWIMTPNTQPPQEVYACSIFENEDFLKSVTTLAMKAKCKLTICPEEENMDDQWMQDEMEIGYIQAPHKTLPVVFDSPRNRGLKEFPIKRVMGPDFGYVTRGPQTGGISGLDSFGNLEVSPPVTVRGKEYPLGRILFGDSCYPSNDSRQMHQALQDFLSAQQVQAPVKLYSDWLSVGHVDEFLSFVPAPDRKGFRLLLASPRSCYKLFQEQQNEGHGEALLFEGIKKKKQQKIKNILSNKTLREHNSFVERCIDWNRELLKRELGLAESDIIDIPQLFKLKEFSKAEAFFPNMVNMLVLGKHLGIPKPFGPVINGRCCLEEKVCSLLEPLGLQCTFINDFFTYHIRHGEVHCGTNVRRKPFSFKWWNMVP
Procedure, shortened: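 Enzyme at 2.0 μM (PAD1, PAD2, PAD4) or 5.0 μM (PAD3) incubated at 37 °C with various inhibitor concentrations in 50 mM HEPES, 10 mM CaCl₂, 2 mM DTT, pH 7.6. Timed aliquots moved into substrate mix: 10 mM BAEE, or 10 mM BAA for PAD3. Selectivity ratios taken from these values.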

Homo sapiens [13] = species on record: Homo sapiens; test: Selectivity ratio of Kinact/Ki for recombinant human PAD2 expressed in Escherichia coli BL21(DE3)pLysS cells to Kinact/Ki for recombinant His6-tagged PAD1 (unknown origin); procedure, shortened: as §2
Homo sapiens [14] = species on record: Homo sapiens; test: Selectivity ratio of Kinact/Ki for recombinant full length N-terminal GST-tagged human PAD4 expressed in Escherichia coli Rosetta to Kinact/Ki for recombinant His6-tagged PAD3 (unknown origin); procedure, shortened: as §2
Homo sapiens [15] = species on record: Homo sapiens; test: Selectivity ratio of Kinact/Ki for recombinant His6-tagged PAD1 (unknown origin) to Kinact/Ki for recombinant His6-tagged PAD3 (unknown origin); procedure, shortened: as §2

Structure (SMILES)	Activity [1]	EC50 [2]	Selectivity ratio (Homo sapiens [3])	Selectivity ratio (Homo sapiens [4])	EC50 [5]	Selectivity ratio (Homo sapiens [6])	selectivity ratio [7]	Selectivity ratio (Homo sapiens [8])	Selectivity ratio (Homo sapiens [13])	Selectivity ratio (Homo sapiens [14])	Selectivity ratio (Homo sapiens [15])	other results
CCOc1cccc2c1nc([C@H](CCCNC(=N)CF)NC(=O)c1cccc3c1C(=O)NC3)n2C	> 60%	8.3 µM	95	1.2	2.7 µM	65	> 30	79				
N=C(CF)NCCC[C@H](NC(=O)c1ccccc1C(=O)O)c1nc2ccccc2[nH]1												Selectivity ratio (Homo sapiens [9]): 16; Selectivity ratio (Homo sapiens [10]): 4.3; Selectivity ratio (Homo sapiens [11]): 11
N=C(CF)NCCC[C@H](NC(=O)c1ccc(-c2ccccc2)cc1)c1nc2ccccc2[nH]1		20.6 µM										Ratio [12]: 3750 M⁻¹ min⁻¹
CCN1Cc2cccc(C(=O)N[C@@H](CCCNC(=N)CF)c3nc4c(OC)cccc4n3C)c2C1=O	< 37%		85	1		16		85	5			
N=C(CCl)NCCC[C@H](NC(=O)c1ccccc1C(=O)O)c1nc2ccccc2[nH]1												Selectivity ratio (Homo sapiens [9]): 9; Selectivity ratio (Homo sapiens [10]): 6.2; Selectivity ratio (Homo sapiens [11]): 8.3
CCN1Cc2cccc(C(=O)N[C@@H](CCCNC(=N)CF)c3nc4ccccc4[nH]3)c2C1=O												Selectivity ratio (Homo sapiens [9]): 1; Selectivity ratio (Homo sapiens [10]): 1; Selectivity ratio (Homo sapiens [11]): 3.4
COc1ccc2c(c1)nc([C@H](CCCNC(=N)CF)NC(=O)c1cccc3c1C(=O)NC3)n2C	> 60%	5.9 µM			2.1 µM		> 30	114		1.2	121	
CCN1Cc2cccc(C(=O)N[C@@H](CCCNC(=N)CF)c3nc4ccccc4n3CC)c2C1=O			33	1		19			2			
CCn1c([C@H](CCCNC(=N)CF)NC(=O)c2cccc3c2C(=O)NC3)nc2ccccc21			33					56	2	1.7	37	
CCn1c([C@H](CCCNC(=N)CF)NC(=O)c2cccc3c2C(=O)NC3)nc2c(OC)cccc21	> 60%	7.6 µM	32	1	2.4 µM	38	> 30					
COc1cccc2c1nc([C@H](CCCNC(=N)CF)NC(=O)c1cccc3c1C(=O)NC3)n2C	> 60%	9.5 µM	15		0.4 µM		> 30	47	1.6	3.2	29	
COc1cccc2c1nc([C@H](CCCNC(=N)CF)NC(=O)c1cccc3c1C(=O)N(C1CC1)C3)n2C	< 37%							77		3.8	38	
